Experimental data: PMC3085951 (Journal of controlled release : official journal of the …, 2011)
Peptide text beside a SMILES is read from it.

Biological target: MT1-160p (Homo sapiens, UniProt P50281)
Test: Phage ELISA, apparent Kd of phage-displayed peptide with MT1-160p
Type: binding
How it was run: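 MT1-160p (MT1-MMP residues 160–174) coated at 100 µg/ml in carbonate buffer pH 9.6, 4°C overnight, then blocked with 1% BSA/PBS. Selected phages bound 2 h at 37°C, then PBST washes. Mouse anti-M13 (1:1000) 1 h at 37°C, then HRP goat anti-mouse (1:2500). TMB 30 min at 37°C in the dark, stopped with 2 M H2SO4, A450. Coated wells without phage served as blanks.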

For `CC(C)C[C@H](NC(=O)[C@H](Cc1ccccc1)NC(=O)[C@@H](NC(=O)[C@H](CCCCN)NC(=O)[C@@H](NC(=O)[C@H](CC(N)=O)NC(=O)[C@H](Cc1c[nH]cn1)NC(=O)[C@H](CC(C)C)NC(=O)[C@H](Cc1c[nH]cn1)NC(=O)[C@H](CCCCN)NC(=O)[C@H](Cc1c[nH]c2ccccc12)NC(=O)[C@@H](N)Cc1c[nH]cn1)[C@@H](C)O)[C@@H](C)O)C(=O)O` [MT1-AF7p] (H-HWKHLHNTKTFL-OH), the Kd was 0.075 nM.
